Laboratory results published in ChEMBL document CHEMBL4152236, “Substituted 1,5-naphthyridine derivatives as novel antileishmanial agents. Synthesis and biological evaluation” (Eur J Med Chem, 2018).
Activity calls are given as the source filed them. The calls are words filed in the database; no cut-off is given here.

Tests used:
[1] = system: Leishmania infantum; assay: Leishmanicidal activity against amastigote stage of iRFP expressing Leishmania infantum BCN150 infected in BALB/c mouse splenocytes assessed as decrease in parasite viability after 72 hrs; format: functional, organism-based; conditions: BCN150, 72 h
Outline: (§1)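 Female BALB/c mice infected intravenously with metacyclic L. infantum-iRFP promastigotes. After 5 weeks, spleens collagenase-digested (2 mg/mL, 20 min, 37 °C); splenocytes plated in RPMI with 20% FCS. Compounds added at 10 to 0.07 μM for 72 h. Infrared emission read at 708 nm; IC50 is the 50% reduction versus DMSO control. SI = CC50 in uninfected splenocytes / amastigote IC50.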

[2] = Cytotoxicity against BALB/c mouse splenocytes assessed as decrease in […] viability after 72 hrs by Alamar blue assay; format: cell-based, Splenocyte
Outline: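 Uninfected BALB/c mouse splenocytes, obtained and cultured as for the explants (RPMI, 20% FCS), exposed to compounds at 100 to 0.8 μM for 72 h at 37 °C. Viability read by Alamar Blue. CC50 taken from dose-response curves. Mean ± sd of at least three experiments in triplicate.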

[3] = Selectivity index, ratio of CC50 for BALB/c mouse splenocytes to IC50 for amastigote stage of iRFP expressing Leishmania infantum BCN150 infected in BALB/c mouse splenocytes; format: toxicity, cell-based; conditions: read-out: Ratio CC50/IC50; outline: as §1
[4] = molecular target: T1, DNA topoisomerase 1 (Homo sapiens, UniProt P11387); assay: Inhibition of human Top1B expressed in Top1B deficient Saccharomyces cerevisiae EKY3 assessed as decrease in relaxation of supercoiled pSK DNA preincubated for 15 mins followed by DNA addition and measured after 1 to 16 mins by agarose gel electrophoresis
T1 sequence (P11387 whole entry): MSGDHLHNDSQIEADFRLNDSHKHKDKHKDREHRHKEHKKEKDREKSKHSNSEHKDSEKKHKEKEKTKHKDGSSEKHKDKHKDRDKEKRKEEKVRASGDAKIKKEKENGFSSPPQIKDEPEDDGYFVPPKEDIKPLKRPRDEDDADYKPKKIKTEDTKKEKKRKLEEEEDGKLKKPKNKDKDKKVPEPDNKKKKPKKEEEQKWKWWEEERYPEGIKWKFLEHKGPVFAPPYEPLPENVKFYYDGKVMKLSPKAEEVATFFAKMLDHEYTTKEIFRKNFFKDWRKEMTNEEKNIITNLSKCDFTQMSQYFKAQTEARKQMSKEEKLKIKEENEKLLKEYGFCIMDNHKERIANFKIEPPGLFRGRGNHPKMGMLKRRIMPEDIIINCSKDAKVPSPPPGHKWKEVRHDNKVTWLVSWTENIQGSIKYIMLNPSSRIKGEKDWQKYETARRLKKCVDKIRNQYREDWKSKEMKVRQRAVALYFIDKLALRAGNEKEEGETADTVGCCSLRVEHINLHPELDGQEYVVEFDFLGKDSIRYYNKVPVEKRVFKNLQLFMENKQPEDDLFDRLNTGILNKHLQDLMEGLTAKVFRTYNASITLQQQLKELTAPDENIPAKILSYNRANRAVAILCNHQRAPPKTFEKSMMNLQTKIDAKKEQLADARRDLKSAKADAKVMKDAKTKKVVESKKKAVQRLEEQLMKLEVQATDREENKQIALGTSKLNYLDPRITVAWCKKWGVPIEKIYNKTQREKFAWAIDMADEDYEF
Outline: (§2)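 Recombinant LTopIB or hTopIB from TopIB-deficient yeast EKY3 (galactose-induced), purified on phosphocellulose then phenyl-Sepharose. Enzyme (1 unit) preincubated with compound for 15 min at 37 °C. Then 0.5 μg supercoiled pSK DNA added in 10 mM Tris-HCl pH 7.5, 5 mM MgCl₂, 0.1 mM EDTA, 50 mM KCl, BSA. Incubated at 37 °C, stopped with 1% SDS. Agarose gel; relaxed and supercoiled bands quantified.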

[5] = system: Leishmania infantum; assay: Leishmanicidal activity against promastigote stage of iRFP expressing Leishmania infantum BCN150 assessed as decrease in parasite viability; format: functional, organism-based
Outline: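 Promastigotes grown in M199 with 10% heat-inactivated FCS, seeded at 10^6 cells/mL. Compounds given as three-fold DMSO stock dilutions, final DMSO ≤0.1%. Viability read as infrared fluorescence (ex 684, em 708 nm). IC50 is the 50% emission reduction versus DMSO control, from nonlinear fits. Triplicate wells.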

[6] = Inhibition of Leishmania donovani Top1B expressed in Top1B deficient Saccharomyces cerevisiae EKY3 assessed as decrease in relaxation of supercoiled pSK DNA preincubated for 15 mins followed by DNA addition and measured after 1 to 16 mins by agarose gel electrophoresis; outline: as §2
[7] = system: Leishmania donovani; assay: Inhibition of Leishmania donovani Top1B expressed in Top1B deficient Saccharomyces cerevisiae EKY3 assessed as decrease in relaxation of supercoiled pSK DNA at 100 uM at 37 degC preincubated for 15 mins followed by DNA addition and measured after 1 to 16 mins by agarose gel electrophoresis; outline: as §2

Row | Compound | IC50 [4] | IC50 ([6]; read-out: IC50) | IC50 ([4]; read-out: IC50) | inhibition [7] | IC50 [6] | IC50 [1] | CC50 at 72 h [2] | selectivity ratio [3] | IC50 [5]
1 | CC[C@@]1(O)C(=O)OCc2c1cc1n(c2=O)Cc2cc3ccccc3nc2-1 [CAMPTOTHECIN] |  | 75.7 µM |  |  |  |  |  |  | 
2 | COc1cccc(-c2cc(-c3ccccc3)c3ncccc3n2)c1 |  |  | 82 µM |  |  | 0.58 µM | 157 µM | 272 | > 100 µM
3 | C[C@@H]1[C@H](O)[C@@H](C)/C=C/C=C/C=C/C=C/C=C/C=C/C=C/[C@H](O[C@@H]2O[C@H](C)[C@@H](O)[C@H](N)[C@@H]2O)C[C@@H]2O[C@](O)(C[C@@H](O)C[C@@H](O)[C@H](O)CC[C@@H](O)C[C@@H](O)CC(=O)O[C@H]1C)C[C@H](O)[C@H]2C(=O)O [AMPHOTERICIN B] |  |  |  |  |  |  | > 20 µM | > 62.5 | 
4 | c1ccc(-c2cc(-c3ccccc3)c3ncccc3n2)cc1 |  |  | 11.2 µM | Active |  | 8.42 µM | 54.8 µM | 6.5 | 27.2 µM
5 | O=[N+]([O-])c1cccc(-c2cc(-c3ccc(-c4ccccc4)cc3)c3ncccc3n2)c1 |  | 78.7 µM | 67.5 µM |  |  | 0.29 µM | 30.1 µM | 104 | 15.1 µM
6 | Fc1ccc(-c2cc(-c3ccc(-c4ccccc4)cc3)c3ncccc3n2)cc1 |  | 58.1 µM | 83.3 µM |  |  | 5.04 µM | 153 µM | 30.2 | 45.2 µM
7 | COc1ccc(-c2cc(-c3ccc(C(F)(F)F)cc3)nc3cccnc23)cc1 | Not Active |  |  |  |  | 2.26 µM | 152 µM | 67.1 | > 100 µM
8 | Fc1ccc(-c2cc(-c3ccccc3)c3ncccc3n2)cc1F |  | 76.6 µM | 73.1 µM |  |  | 2.82 µM | 21.7 µM | 7.7 | > 100 µM
9 | COc1ccc(-c2cc(-c3cccc([N+](=O)[O-])c3)nc3cccnc23)cc1 | Not Active |  |  |  | Not Active | 3.79 µM | 133 µM | 35.1 | 45.2 µM
10 | FC(F)(F)c1ccc(-c2cc(-c3ccsc3)c3ncccc3n2)cc1 |  | 62.8 µM | 82.1 µM |  |  | 3.67 µM | 181 µM | 49.4 | > 100 µM
11 | Cc1c(-c2ccc(C(F)(F)F)cc2)nc2cccnc2c1-c1ccccc1 |  | 75.7 µM | 70.6 µM |  |  | 2.37 µM | 126 µM | 53.2 | > 100 µM

Further lines, with some results ahead:

Row | IC50 [4] | IC50 ([6]; read-out: IC50) | IC50 ([4]; read-out: IC50) | inhibition [7] | IC50 [6] | Compound | IC50 [1] | CC50 at 72 h [2] | selectivity ratio [3] | IC50 [5]
12 | Not Active |  |  |  |  | O=[N+]([O-])c1cccc(-c2cc(-c3ccccc3)c3ncccc3n2)c1 | 1.02 µM | 146 µM | 143 | 79.2 µM
13 |  | 49.3 µM | 43.8 µM |  |  | Fc1ccc(-c2cc(-c3ccsc3)c3ncccc3n2)cc1 | 7.93 µM | 32.5 µM | 4.1 | 67 µM
14 |  | 69.5 µM | 72.7 µM |  |  | FC(F)(F)c1ccc(-c2cc(-c3ccccc3)c3ncccc3n2)cc1 | 0.47 µM | 65.7 µM | 140 | 37.3 µM
15 | Not Active |  |  |  | Not Active | COc1ccc(-c2cc(-c3ccc([N+](=O)[O-])cc3)nc3cccnc23)cc1 | 0.58 µM | 109 µM | 187 | 20.7 µM
16 | Not Active |  |  |  | Not Active | COc1ccc(-c2cc(-c3ccc(F)cc3)nc3cccnc23)cc1 | 0.76 µM | 24.2 µM | 31.8 | 97.2 µM
17 |  |  | 50.9 µM |  |  | FC(F)(F)c1ccc(-c2cc(-c3ccc(C(F)(F)F)cc3)c3ncccc3n2)cc1 | 9.47 µM | 178 µM | 18.8 | > 100 µM
18 |  | 81.9 µM | 72.8 µM |  |  | Fc1ccc(-c2cc(-c3ccccc3)c3ncccc3n2)cc1 | 7.41 µM | 124 µM | 16.7 | > 100 µM
